Screening data from PubChem BioAssay.
HCV NS3 hel inh = inhibitors of Hepatitis C virus NS3 helicase | NS3 helicase DNA unwinding, Cy5 molecular beacon fluorescence | inhibition, % at 10.9 µM | 0.56% of 290,000 active | AID 1800;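 active means inhibition above the mean of all tested compounds plus 3 SD, set per campaign, cut at about 35% in these data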;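 further: 0% = DMSO wells and 100% = thioflavine S control wells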
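Assay system – hepatitis C virus NS3 helicase domain fragment enzyme · Buffer or medium – MOPS pH 6.5, MgCl2, DTT, Tween20, BSA · Reagent – Cy5/quencher beacon DNA duplex and ATP to start · Compound – single 10.9 µM dose · Timing – 1 h at 25 °C · Technique – Cy5 beacon fluorescence read at start and 1 h · Measure – % inhibition of unwinding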
T cruzi repl = T. cruzi replication inhibition; T. cruzi beta-gal in NIH3T3, luminescence, 90 h; inhibition, % (concentration not given with the values); 1.4% of 300,000 active; AID 1885;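 active means mean inhibition across valid replicates above about 55%, limit read from the data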;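 further: signal also drops with host cell toxicity which is not excluded here; 0% = plate median of DMSO wells and 100% = zero luminescence signal; higher percent means less beta-gal luminescence so fewer parasites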
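Assay system: NIH/3T3 host cells with β-galactosidase reporter T. cruzi; input: 5,000 host fibroblasts per well; compound: single 50 nL compound addition per well in DMSO; timing: ≥90 h infection period, 3 h prior cell attachment; measured by: GalScreen β-gal luminescence, detergent lysis, 60 min; evaluation: percent inhibition of parasite-derived β-gal signal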
MEKK2wt PB1 HTS = raises or lowers MEK5 binding to wildtype human MEKK2 PB1 domain. Q9Y2U5. bead flow cytometry, Alexa488-MEK5 binding to MEKK2 WT; actives lie on both sides. binding response (% of control), % at 10 µM. 1.1% of 290,000 active; in the data active means binding response below about 67% or above about 130%
MEKK3 PB1 HTS = modulators (inhibitors or enhancers) of MEK5 binding to human MEKK3 PB1 domain. bead-based flow cytometry, Alexa488-MEK5 binding to MEKK3; actives lie on both sides; 0 = blocked by unlabeled MEK5, 100 = vehicle. Q99759. 1.4% of 290,000 active. binding response (% of control), % at 10 µM;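 active means binding response more than 3 SD above or below the average of its plate-row segment, actives on both sides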;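 further: Alexa488 bead fluorescence after subtracting the streptavidin-only scavenger bead signal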
Target sequence (Q99759 whole entry, looked up, the tested form may be a part): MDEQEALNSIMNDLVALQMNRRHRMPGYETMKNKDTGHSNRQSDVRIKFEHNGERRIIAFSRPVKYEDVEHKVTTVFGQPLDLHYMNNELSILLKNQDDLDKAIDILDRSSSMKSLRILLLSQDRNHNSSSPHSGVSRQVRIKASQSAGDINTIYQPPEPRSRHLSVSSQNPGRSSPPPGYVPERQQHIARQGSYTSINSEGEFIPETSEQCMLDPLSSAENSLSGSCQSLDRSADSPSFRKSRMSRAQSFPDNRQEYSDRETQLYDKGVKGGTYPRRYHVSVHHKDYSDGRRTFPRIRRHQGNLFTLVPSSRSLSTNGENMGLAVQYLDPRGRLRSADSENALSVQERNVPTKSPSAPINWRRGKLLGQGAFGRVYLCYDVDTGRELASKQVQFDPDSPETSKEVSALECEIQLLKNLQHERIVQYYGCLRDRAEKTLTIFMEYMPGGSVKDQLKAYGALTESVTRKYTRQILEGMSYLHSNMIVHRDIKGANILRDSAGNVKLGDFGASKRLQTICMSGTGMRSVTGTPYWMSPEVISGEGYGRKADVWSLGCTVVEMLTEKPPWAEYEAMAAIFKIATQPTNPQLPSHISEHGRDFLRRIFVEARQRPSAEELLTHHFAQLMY
FID counter = fluorescent intercalator displacement, NS3 helicase counter-screen; DNA fluorescent intercalator displacement, fluorescence; inhibition, % at 7.9 µM; 0.17% of 290,000 active; in the data active means inhibition above about 37%;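 further: 0% = vehicle and 100% = reference compound; higher means more ethidium bromide displaced from hairpin DNA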
MEKK2mut PB1 HTS = signal of MEK5 binding to mutant human MEKK2 PB1 domain; bead flow cytometry, Alexa488-MEK5 binding to MEKK2 mutant; percent response, % at 10 µM; 0.35% of 290,000 active; AID 1530; in the data active means percent response above about 24%, passing the limit was not always enough
MEKK2wt confirm = raises or lowers MEK5 binding to wildtype human MEKK2, retest. shares compounds with MEKK3 PB1 HTS. bead flow cytometry, Alexa488-MEK5 binding to MEKK2 WT; actives lie on both sides. binding response (% of control), % at 10 µM. 2.4% of 5,900 active. AID 1892; in the data active means binding response below about 16% or above about 210%; inactive means in between
MEKK2mut-MEK5 = signal of MEK5 binding to mutant human MEKK2, retest; shares compounds with MEKK3 PB1 HTS; bead flow cytometry, Alexa488-MEK5 binding to MEKK2 mutant; percent response, % at 10 µM; 2% of 5,900 active; AID 1893; in the data active means percent response mostly above about 71%, no sharp cut-off; inactive means mostly below about 38%;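 further: higher means compound restores mutant binding toward wildtype level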
MEKK3 confirm = MEKK3-MEK5 PB1 inhibition, single concentration confirmation | shares compounds with MEKK3 PB1 HTS | bead flow cytometry, Alexa488-MEK5 binding to MEKK3; stronger effect = lower value | binding response (% of control), % at 10 µM | 1.8% of 5,900 active | AID 1894;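 active means binding response below 72% of control, or above a set upper limit, though filed actives all read lower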;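 further: 100% = DMSO only wells and 0% = binding blocked by excess unlabeled MEK5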
The depositor's hits bear a star; · = no result shown; [ ] = dose if it differs, or a comment. Only some compounds are listed: those with a hit (about 4.1% of all), similar ones and a draw of the others.

SMILES | HCV NS3 hel inh | T cruzi repl | MEKK2wt PB1 HTS | MEKK3 PB1 HTS | FID counter | MEKK2mut PB1 HTS | MEKK2wt confirm | MEKK2mut-MEK5 | MEKK3 confirm
COc1cc(O)c(C(CC(=O)N2CCOCC2)c2cc(OC)c(OC)c(OC)c2)c(OC)c1 (stereo unspecified) | · | -13 | 154* | 126 | · | 3 | 97 | 2 | 101
O=C(Nc1ccccc1F)N1CCc2ccccc2C1 | 2 | 10 | 103 | 102 | -6 | 1 | · | · | ·
CCN(CC)c1nc(OCCNC(=O)Nc2ccccc2)nc(N(CC)CC)n1 | -8 | 34 | 118 | 111 | -26 | 24* | 95 | -9 | 96
Cc1ccc(O)c(N=Cc2cc(Cc3ccccc3)cc([N+](=O)[O-])c2O)c1 | 5 | -12 | 85 | 105 | -10 | -7 | · | · | ·
O=c1sc2ccccc2c(=O)n1Cc1ccccc1F | -2 | 13 | 125 | 139* | 0 | 6 | 105 | 4 | 104
Cc1c(N=C2SCC(=O)N2/N=C/c2ccccc2)c(=O)n(-c2ccccc2)n1C | -1 | -13 | 102 | 129* | -9 | 0 | 97 | 0 | 100
O=C(O)CN1C(=O)/C(=C\c2cc(Br)ccc2OCc2ccc(F)cc2)SC1=S | 14 | 0 | 109 | 108 | 19 | 7 | · | · | ·
COc1cccc(C(=O)COC(=O)c2cccs2)c1 | 6 | -9 | 106 | 100 | -5 | 7 | · | · | ·
CN(CC(=O)Nc1ccc(F)c(F)c1F)C(=O)/C=C/c1ccc(Cl)cc1 | -4 | -7 | 88 | 98 | 2 | 3 | · | · | ·
Cc1ccc(C2OC34CCCCCC3C(C#N)(C(=N)O4)C2(C#N)C#N)cc1 (stereo unspecified) | 1 | -11 | 88 | 56*[inhibitor] | -7 | -2 | 99 | 1 | 103
COc1cccc(OCC(O)CN2CCC(CN3C(=O)c4cccc5cccc(c45)C3=O)CC2)c1 (stereo unspecified) | -84 | 63* | 156* | 115 | 14 | -3 | 115 | 11 | 100
CCOc1ccc(C(=O)NC(=S)NCc2cccnc2)cc1[N+](=O)[O-] | 5 | 6 | 97 | 95 | -5 | -2 | · | · | ·
O=C(NC12CC3CC(CC(C3)C1)C2)N(Cc1ccccc1)Cc1ccncc1 | -4 | 52 | 96 | 98 | -34 | -3 | · | · | ·
CC(C)CCSc1nc2[nH]ncc2c(=O)[nH]1 | -4 | 5 | 103 | 112 | -2 | -2 | · | · | ·
O=C(N/N=C/c1ccc(OC(=O)c2ccccc2)cc1)c1cccc(O)c1 | 1 | 4 | 113 | 137* | -15 | 0 | 92 | 0 | 101
CCCCNC(=O)C1C2C=CC(C2)C1C(=O)O (stereo unspecified) | -4 | -7 | 110 | 149* | 2 | 0 | 96 | -7 | 97
COCCCNC(=O)CNC(=S)N(Cc1ccccc1F)C1CCCCC1 | 8 | -4 | 100 | 101 | -26 | 1 | · | · | ·
COCCn1c(SCC(=O)Nc2ccccc2)nc2c(oc3ccccc32)c1=O | 6 | 7 | 7.0*[inhibitor] | 4.0*[inhibitor] | -3 | -46 | 107 | -3 | 106
CSCC[C@H](NC(=O)C1CCCC1)c1nc2ccccc2[nH]1 | 2 | 5 | 68 | 69*[inhibitor] | -12 | -16 | 108 | 5 | 104
COc1ccc(C[C@H]2CN3C(=NC[C@H]3Cc3ccccc3)N2CCNC(=O)CCC2CCCCC2)cc1 | -65 | 7 | 164* | 104 | 9 | 36 | 160 | 33 | 108
Cn1cc(-c2ccno2)c(C(=O)O)n1 | -7 | -10 | 98 | 100 | 2 | -2 | · | · | ·
COc1ccc(CCNC(=O)CCc2cn(C)c3ccccc23)c(OC)c1OC | 2 | 0 | 117 | 120 | -28 | 27* | 103 | 3 | 103
NNc1nc2ccc(Cl)cc2s1 | 2 | 25 | 105 | 132* | 12 | 0 | 106 | 0 | 103
C=CCc1ccccc1OCC(=O)O | 0 | -11 | 53 | 45*[inhibitor] | -1 | -11 | 96 | 0 | 99
Cc1ccccc1NC(=O)CSCCN1C(=O)c2ccccc2C1=O | 0 | -23 | 97 | 74*[inhibitor] | -3 | -1 | 98 | 0 | 99
SMILES | HCV NS3 hel inh | T cruzi repl | MEKK2wt PB1 HTS | MEKK3 PB1 HTS | FID counter | MEKK2mut PB1 HTS | MEKK2wt confirm | MEKK2mut-MEK5 | MEKK3 confirm
O=C(CN1CCOCCOCCOCC1)Nc1ccccc1 | 3 | -12 | 100 | 98 | 0 | -1 | · | · | ·
CN(c1cc(=O)n2ccccc2n1)C1CCCCC1 | -4 | -5 | 101 | 108 | -12 | 5 | · | · | ·
COc1cccc(NC(=O)CCC2CCN(C(=O)c3cncs3)CC2)c1 | 10 | -6 | 101 | 100 | -16 | -4 | · | · | ·
COc1ccc(Br)cc1CN1CCN(Cc2c[nH]c3ccccc23)CC1 | -80 | 26 | 117 | 94 | 19 | 27* | 138 | 19 | 107
Cc1ccc(C(=O)NCC(=O)OC(C)C(=O)Nc2ccc(N(C)C)cc2)cc1C (stereo unspecified) | -3 | -8 | 132 | 141* | -17 | 8 | 102 | 0 | 104
CN1CCN(C(=O)N2c3ccccc3C=Cc3ccccc32)CC1 | -2 | -21 | 0.0*[inhibitor] | 0.0*[inhibitor] | 4 | -26 | 107 | 4 | 103
COc1cc2[nH]c3c(Cl)ncnc3c2cc1OC | -4 | 0 | 94 | 71*[inhibitor] | 2 | 1 | 108 | 14 | 103
Cc1occc1-c1nnc(SCC(=O)c2ccc(Cl)cc2)n1CC1CCCO1 (stereo unspecified) | 16 | 2 | 3.0*[inhibitor] | 2.0*[inhibitor] | -35 | -26 | 105 | 4 | 104
CCCCN(C(=O)c1ccc(S(=O)(=O)N2CCCCC2)cc1)C1CCS(=O)(=O)C1 (stereo unspecified) | · | 1 | · | · | · | · | · | · | ·
CN(C)CCNc1ccc(Cl)cc1[N+](=O)[O-] | 4 | 35 | 96 | 97 | 6 | -2 | · | · | ·
O=C(COC(=O)/C=C/c1cccc(F)c1)Nc1ccccc1-c1ccccc1 | -14 | -9 | 91 | 92 | -6 | -2 | · | · | ·
Cc1cc(C)c2nc(N3CCCC(C(=O)NCCCN4CCOCC4)C3)sc2c1 (stereo unspecified) | -8 | 5 | 107 | 98 | 6 | -1 | · | · | ·
